For test [1], the system named is HepG2. As to the kind of experiment: Induction of apoptosis in human HepG2 cells assessed as late apoptotic cells at 2.5 uM after 48 hrs by annexin V-FITC/propidium iodide staining based assay (reference value: 1.8 %). The class given is functional.
Test [2] concerns HepG2. As to the kind of experiment: Induction of apoptosis in human HepG2 cells assessed as late apoptotic cells at 1.25 uM after 48 hrs by annexin V-FITC/propidium iodide staining based assay (reference value: 1.8 %). The class given is functional.
In test [3] the test system is HepG2. The test is described as follows: Induction of apoptosis in human HepG2 cells assessed as early apoptotic cells at 1.25 uM after 48 hrs by annexin V-FITC/propidium iodide staining based assay (reference value: 3.2 %). The class given is functional.
In test [4] the test system is HepG2. The test is described as follows: Induction of apoptosis in human HepG2 cells assessed as early apoptotic cells at 5 uM after 48 hrs by annexin V-FITC/propidium iodide staining based assay (reference value: 3.2 %). Type of test: functional.
In test [5] the test system is HepG2. As to the kind of experiment: Induction of apoptosis in human HepG2 cells assessed as late apoptotic cells at 5 uM after 48 hrs by annexin V-FITC/propidium iodide staining based assay (reference value: 1.8 %). Type of test: functional.
In test [6] the test system is HepG2. As to the kind of experiment: Induction of apoptosis in human HepG2 cells assessed as early apoptotic cells at 2.5 uM after 48 hrs by annexin V-FITC/propidium iodide staining based assay (reference value: 3.2 %). The class given is functional.
The target in test [7] is T1, Histone deacetylase 1 (Homo sapiens, UniProt Q13547). The test is described as follows: Inhibition of HDAC1 (unknown origin) using Boc-Lys (Ac)-AMC as substrate measured after 60 mins by […]. Background: In an ELISA, binding on a coated surface is turned into a signal by an enzyme label.
Test [8] relates to HepG2. The test is described as follows: Potency index, ratio of SAHA IC50 to test compound IC50 for antiproliferative activity against human HepG2 cells. Type of test: functional.
Test [9] concerns the target T1, Histone deacetylase 1. As to the kind of experiment: Inhibition of HDAC1 in human HepG2 cells assessed as increase in acetylated histone H3 levels by Western blot analysis. The class given is cell-based. The method, boiled down: (§1)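 HepG2 cells were treated at three concentrations (1.25, 2.5 and 5.0), with SAHA as the reference. Acetylated histone H3 and H4 were detected by immunoblotting. Ac-H3 and Ac-H4 band intensities were quantified by densitometric scanning and normalised to β-actin, n = 3.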

In test [10] the test system is HepG2. As to the kind of experiment: Induction of apoptosis in human HepG2 cells after 48 hrs by annexin V-FITC/propidium iodide staining based assay. The class given is functional, cell-based.
Test [11] concerns the target T1, Histone deacetylase 1. The test is described as follows: Inhibition of HDAC1 in human HepG2 cells assessed as increase in acetylated histone H4 levels by Western blot analysis. Type of test: cell-based. An outline of the steps:
as §1
Background: In western blotting, separated proteins are transferred to a membrane and probed.

Another test has as its system HCCLM3. As to the kind of experiment: Antiproliferative activity against human HCCLM3 cells after 48 hrs by MTT assay. The note with it: HCCLM3, 48 h. Type of test: functional, cell-based.
Test [12] concerns HepG2. As to the kind of experiment: Antiproliferative activity against human HepG2 cells after 48 hrs by MTT assay. The class given is functional, cell-based. The note with it: HepG2, 48 h. On the technique in general: Tetrazolium dyes change colour on reduction, which living cells bring about.
Test [13] concerns the target T1, Histone deacetylase 1. As to the kind of experiment: Potency index, ratio of SAHA IC50 to test compound IC50 for HDAC1 (unknown origin).

The structures appear in SMILES notation.

What is called IC50 is the point on the concentration scale where inhibition reaches its midpoint. A low value points to greater potency.

T1 sequence (Q13547 whole entry): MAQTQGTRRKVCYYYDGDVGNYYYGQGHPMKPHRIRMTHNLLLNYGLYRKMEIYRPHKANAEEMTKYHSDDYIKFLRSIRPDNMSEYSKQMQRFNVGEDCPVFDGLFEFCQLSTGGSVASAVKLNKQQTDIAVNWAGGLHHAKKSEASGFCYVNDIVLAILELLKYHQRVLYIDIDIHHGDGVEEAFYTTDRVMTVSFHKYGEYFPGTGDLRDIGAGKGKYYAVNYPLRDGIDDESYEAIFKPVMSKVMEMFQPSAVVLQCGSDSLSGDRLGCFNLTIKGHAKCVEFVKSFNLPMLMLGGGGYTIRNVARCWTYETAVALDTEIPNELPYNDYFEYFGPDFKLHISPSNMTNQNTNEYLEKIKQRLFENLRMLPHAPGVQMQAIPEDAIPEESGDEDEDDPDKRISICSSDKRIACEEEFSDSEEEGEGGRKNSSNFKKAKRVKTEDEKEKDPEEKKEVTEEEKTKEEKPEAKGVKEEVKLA

On to `O=C(CCCCCCC(=O)Nc1ccccc1)NO` [VORINOSTAT], for which the Activity with HepG2 [1] stood at 10.7%; in the test on HepG2 [2] it was 9.3%; in the test on HepG2 [3], 29.7%; in the test with HepG2 [4], 40.4%; in the test with HepG2 [5] it was 10.7%; in the test on HepG2 [6] it was 33.5%.

Take `COc1ccc(N(Cc2noc(-c3cccc(F)c3)n2)C(=O)CCCCCC(=O)NO)cc1`: the IC50 against Histone deacetylase 1 [7] was determined as 10.5 nM; in the test on HCCLM3, 6560 nM; with HepG2 [12] it was 1030 nM. Also, the “Ratio IC50” value in the test on HepG2 [8] is 2 - 4. Further, the inhibition entry at Histone deacetylase 1 [9] and at Histone deacetylase 1 [11] was “Dose-dependent effect” throughout. The Activity is 14% with HepG2 [1]; 11.1% in the test on HepG2 [2]; “Dose-dependent effect” in the test with HepG2 [10]; 44.6% with HepG2 [3]; 50.8% in the test on HepG2 [4]; 10% in the test on HepG2 [5]. For the same compound, the Activity in the test with HepG2 [6] is reported as 44%.

For `COc1ccc(N(Cc2noc(-c3cccc(C)c3)n2)C(=O)CCCCCC(=O)NO)cc1`, the IC50 is 12.1 nM at Histone deacetylase 1 [7], 6830 nM in the test with HCCLM3 and 1680 nM with HepG2 [12]. Further, the “Ratio IC50” value with HepG2 [8] is on record as 2 - 4.

Consider `COc1ccc(N(Cc2noc(-c3ccccc3)n2)C(=O)CCCCCC(=O)NO)cc1`, for which the half-maximal inhibitory concentration (IC50) against Histone deacetylase 1 [7] was found to be 8.2 nM; in the test on HCCLM3 it was 5190 nM; in the test on HepG2 [12], 1070 nM. In addition, the “Ratio IC50” value was 2 - 4 in the test with HepG2 [8] and 2 at Histone deacetylase 1 [13]. Moreover, the inhibition entry on Histone deacetylase 1 [9] and on Histone deacetylase 1 [11] was “Dose-dependent effect” each time. Also, the Activity was 11.3% in the test on HepG2 [1]; 10.1% in the test with HepG2 [2]; “Dose-dependent effect” in the test on HepG2 [10]; 40.7% with HepG2 [3]; 50.2% in the test on HepG2 [4]; 11.5% in the test with HepG2 [5]. Besides, in the test on HepG2 [6], the Activity is 42.7%.

These data come from ChEMBL document CHEMBL4308883, “Development of hydroxamate-based histone deacetylase inhibitors containing 1,2,4-oxadiazole moiety core with antitumor activities” (Bioorg Med Chem Lett, 2019).
